Series [1] in a line: Antiproliferative activity against BALB/c mouse splenocytes assessed as inhibition of [3H]thymidine incorporation into DNA at 100 uM after 24 hrs […] relative to control. The format is cell-based, Splenocyte. An outline of the steps: (§1)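 Spleens from male BALB/c mice (5–6 weeks) were teased into single cells in RPMI-1640 with 20 mM Hepes (pH 7.35) and checked by trypan blue. After 30 min preincubation, 10^6 cells/ml were held in medium with 15% FCS, with compound dissolved in medium. Incubation was at 37° in air-CO₂ (95:5). [³H]-thymidine (2 μCi/ml) was added after 1 h and the run stopped 24 h later. Read-out is cpm/10^6 cells; % inhibition = [1 − cpm treated/cpm control]×100; Student's t-test.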

The nature of series [2]: Antiproliferative activity against BALB/c mouse splenocytes assessed as inhibition of [3H]thymidine incorporation into DNA at 10 uM after 24 hrs […] relative to control. Type of series: cell-based, Splenocyte. The essentials:
as §1

Series [3] can be described thus: Antiproliferative activity against BALB/c mouse splenocytes assessed as inhibition of [3H]thymidine incorporation into DNA at 1 uM after 24 hrs […] relative to control. Type of series: cell-based, Splenocyte. The essentials:
as §1

Series [4] in a line: Antiproliferative activity against Syrian hamster hepatoma cells assessed as inhibition of [3H]thymidine incorporation into DNA at 100 uM after 24 hrs […] relative to control. The format is functional. To be noted: Mesocricetus auratus. The essentials: (§2)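 Hepatoma was raised in Syrian hamsters by s.c. Kirkman-Robbins hepatoma pulp. Tumour cells were freed mechanically and with 0.4% collagenase plus 0.2% trypsin (>95% viable). After 30 min preincubation, 0.5×10^6 cells/ml were held in RPMI-1640 with 15% FCS and compound in medium at 37°, air-CO₂ (95:5). [³H]-thymidine (2 μCi/ml) was added at 1 h and incubation ended 24 h later. Read-out is cpm/10^6 cells; % inhibition vs control; Student's t-test.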

The nature of series [5]: Antiproliferative activity against Syrian hamster hepatoma cells assessed as inhibition of [3H]thymidine incorporation into DNA at 10 uM after 24 hrs […] relative to control. The format is functional. The settings on record: Mesocricetus auratus. The essentials: as §2

Take `CC(C)CC(=O)O[C@@H]1OC=C(CO[C@@H]2O[C@H](CO)[C@@H](O)[C@H](O)[C@H]2O)[C@@H]2CC=C(CO)[C@@H]12`: the inhibition at 24 h, 100 µM in series [1] is 59%. The inhibition at 24 h, 10 µM in series [2] is 24%. Further, in series [3], the inhibition at 24 h, 1 µM worked out at 4%. In series [4], the inhibition at 100 µM is 69%. In series [5], the inhibition at 10 µM was determined as 12%.
`C=C1[C@H]2[C@H](OC(=O)CC(C)C)OC=C(CO[C@@H]3O[C@H](CO)[C@@H](O)[C@H](O)[C@H]3O)[C@@H]2C[C@@H]1O`: the inhibition at 24 h, 100 µM in series [1] was 45%. Further, in series [2], the inhibition at 24 h, 10 µM was found to be 16%. The inhibition at 24 h, 1 µM in series [3] turned out to be 9%. Further, in series [4], the inhibition at 100 µM came out at 75%. For the same compound, in series [5], the inhibition at 10 µM worked out at 18%.
On to `CC(C)CC(=O)O[C@@H]1OC=C(CO)[C@@H]2CC=C(CO)[C@@H]12`, for which, in series [1], the inhibition at 24 h, 100 µM was 60%. Also, the inhibition at 24 h, 10 µM in series [2] turned out to be 25%. Moreover, in series [3], the inhibition at 24 h, 1 µM stood at 15%.

The values above are taken from ChEMBL document CHEMBL1158998, “Studies on iridoids of tissue cultures of Penstemon serrulatus: isolation and their antiproliferative properties” (J Nat Prod, 1992).
